The values that follow come from ChEMBL document CHEMBL3797147, “Nitric oxide production inhibition and mechanism of phenanthrene analogs in lipopolysaccharide-stimulated RAW264.7 macrophages” (Bioorg Med Chem Lett, 2016).

Series [1] in a line: Cytotoxicity against mouse RAW264.7 cells assessed as cell viability at 50 uM incubated for 24 hrs by Alamar-Blue assay. Format: cell-based. As to conditions: read-out: Activity. In general terms: The colour change of resazurin is a common sign of viable cells or microbes.
For series [2], the system named is RAW264.7. Description: Anti-inflammatory activity in mouse RAW264.7 cells assessed as LPS-induced nitric oxide production level at 50 uM pre-incubated for 2 hrs before LPS stimulation for 24 hrs by Griess assay relative to untreated control. Format: functional. In short, it runs like this: (§1)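 Cells pretreated with compound at various concentrations for 2 h, then LPS 0.5 µg/mL added for 24 h; nitrite in medium read with Griess reagent; means ± SD of triplicates.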

Series [3] relates to RAW264.7. Description: Anti-inflammatory activity in mouse RAW264.7 cells assessed as reduction in LPS-induced nitric oxide production level pre-incubated for 2 hrs before LPS stimulation for 24 hrs by Griess assay relative to untreated control. It counts as functional, cell-based. In short, it runs like this: as §1
The subject of series [4] is RAW264.7. Description: Inhibition of LPS-induced iNOS mRNA expression in mouse RAW264.7 cells at 10 uM pre-incubated for 2 hrs before LPS stimulation for 24 hrs by qRT-PCR method. It counts as functional, cell-based. In a few lines:
(§2)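 Cells pretreated with compound or 10 µM BAY 11-7082 for 2 h, then LPS 0.5 µg/mL for 24 h; total RNA extracted, iNOS mRNA by qRT-PCR normalised to GAPDH.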
On the technique in general: Real-time PCR tracks product formation cycle by cycle.

Series [5] relates to RAW264.7. As to the kind of experiment: Inhibition of LPS-induced IL-1beta mRNA expression in mouse RAW264.7 cells at 10 uM pre-incubated for 2 hrs before LPS stimulation for 24 hrs by qRT-PCR method. Format: functional, cell-based. In a few lines: (§3)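 Cells in 6-well plates pretreated (1, 10, 50 µM; BAY 11-7082 10 µM reference) 2 h before LPS 0.5 µg/mL for 24 h; IL-1b and IL-6 mRNA by qRT-PCR against GAPDH; mean ± SD of three experiments in triplicate.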

In series [6] the test system is RAW264.7. Description: Anti-inflammatory activity in mouse RAW264.7 cells assessed as LPS-induced nitric oxide production level at 10 uM pre-incubated for 2 hrs before LPS stimulation for 24 hrs by Griess assay relative to untreated control. It counts as functional. In short, it runs like this: as §1
In general terms: Griess reagent forms a coloured azo dye with nitrite.

The subject of series [7] is RAW264.7. Description: Inhibition of LPS-induced IL-6 mRNA expression in mouse RAW264.7 cells at 10 uM pre-incubated for 2 hrs before LPS stimulation for 24 hrs by qRT-PCR method. It counts as functional, cell-based. In a few lines:
as §3

Series [8] deals with RAW264.7. As to the kind of experiment: Inhibition of LPS-induced IL-6 mRNA expression in mouse RAW264.7 cells pre-incubated for 2 hrs before LPS stimulation for 24 hrs by qRT-PCR method. Format: functional, cell-based. In a few lines:
as §3

The target of series [9] is MAP kinase p38 (Mus musculus) (UniProt P47811+O08911+Q9WUI1+Q9Z1B7). Description: Inhibition of LPS-induced p38 MAPK phosphorylation in mouse RAW264.7 cells at 1 to 50 uM pre-incubated for 2 hrs before LPS stimulation for 30 min by Western blotting method.
The target in series [10] is Mitogen-activated protein kinase 1 and 3 (ERK2 and ERK1) (Mus musculus) (UniProt P63085+Q63844). As to the kind of experiment: Inhibition of LPS-induced ERK1/2 MAPK phosphorylation in mouse RAW264.7 cells at 1 to 50 uM pre-incubated for 2 hrs before LPS stimulation for 30 mins by Western blotting method.
The target of series [11] is JNK1/JNK2 (Mus musculus) (UniProt Q91Y86+Q9WTU6). Description: Inhibition of LPS-induced JNK1/2 MAPK phosphorylation in mouse RAW264.7 cells at 1 to 50 uM pre-incubated for 2 hrs before LPS stimulation for 30 mins by Western blotting method.
Series [12] has as its system RAW264.7. Description: Inhibition of LPS-induced IL-1beta mRNA expression in mouse RAW264.7 cells pre-incubated for 2 hrs before LPS stimulation for 24 hrs by qRT-PCR method. It counts as functional, cell-based. In short, it runs like this:
as §3

Series [13] deals with T1, NF-kappa-B inhibitor alpha (Mus musculus) (UniProt Q9Z1E3).
T1 sequence (whole entry): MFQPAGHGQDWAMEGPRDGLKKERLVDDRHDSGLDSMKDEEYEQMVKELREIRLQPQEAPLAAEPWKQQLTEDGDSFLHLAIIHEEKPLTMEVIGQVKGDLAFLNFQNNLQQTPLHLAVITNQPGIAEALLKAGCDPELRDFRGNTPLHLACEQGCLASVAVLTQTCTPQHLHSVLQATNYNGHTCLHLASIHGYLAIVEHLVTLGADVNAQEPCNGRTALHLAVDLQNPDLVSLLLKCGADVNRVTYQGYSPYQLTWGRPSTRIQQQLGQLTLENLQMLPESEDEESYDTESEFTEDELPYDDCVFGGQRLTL
Description: Inhibition of LPS-induced IkappaB-alpha degradation in mouse RAW264.7 cells at 1 to 50 uM pre-incubated before LPS stimulation for 5 mins by Western blotting method.

Series [14] has as its target RAC-alpha serine/threonine-protein kinase (Mus musculus) (UniProt P31750). Description: Inhibition of LPS-induced AKT phosphorylation in mouse RAW264.7 cells at 1 to 50 uM pre-incubated for 30 mins before LPS stimulation for 30 mins by Western blotting method.
The subject of series [15] is RAW264.7. Description: Inhibition of LPS-induced iNOS mRNA expression in mouse RAW264.7 cells pre-incubated for 2 hrs before LPS stimulation for 24 hrs by qRT-PCR method. It counts as functional, cell-based. In short, it runs like this:
as §2

In series [16] the target is T1, NF-kappa-B inhibitor alpha (Mus musculus). Description: Inhibition of LPS-induced IkappaB-alpha phosphorylation in mouse RAW264.7 cells at 1 to 50 uM pre-incubated before LPS stimulation for 5 mins by Western blotting method.
Series [17] deals with RAW264.7. Description: Inhibition of LPS-induced IL-6 protein expression in mouse RAW264.7 cells at 1 to 50 uM pre-incubated for 2 hrs before LPS stimulation for 24 hrs by ELISA.
Series [18] concerns RAW264.7. As to the kind of experiment: Inhibition of LPS-induced iNOS protein expression in mouse RAW264.7 cells pre-incubated for 2 hrs before LPS stimulation for 24 hrs by Western blotting method. Format: functional, cell-based. In short, it runs like this: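 Cells in 6-well plates pretreated (1, 10, 50 µM; BAY 11-7082 10 µM) for 2 h, LPS 0.5 µg/mL 24 h; lysates immunoblotted with anti-iNOS, GAPDH loading control.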

pIC50: −log10 of the molar value. Active and inactive are the calls of the source. No cut-off for these calls is given here.

Chain of JNK1/JNK2 (Mus musculus) (Q91Y86 whole entry, looked up): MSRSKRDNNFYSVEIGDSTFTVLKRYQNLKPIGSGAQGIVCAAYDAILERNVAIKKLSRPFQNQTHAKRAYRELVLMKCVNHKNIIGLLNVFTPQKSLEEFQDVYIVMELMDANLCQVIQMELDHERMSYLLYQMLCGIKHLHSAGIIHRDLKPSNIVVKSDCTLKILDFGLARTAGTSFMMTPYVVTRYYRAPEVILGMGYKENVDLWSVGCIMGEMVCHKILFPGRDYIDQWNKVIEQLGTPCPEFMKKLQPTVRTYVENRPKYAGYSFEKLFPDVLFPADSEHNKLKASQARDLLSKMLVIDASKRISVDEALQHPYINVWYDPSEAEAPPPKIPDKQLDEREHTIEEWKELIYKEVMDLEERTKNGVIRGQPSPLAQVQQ
Chain of JNK1/JNK2 (Mus musculus) (Q9WTU6 whole entry, looked up): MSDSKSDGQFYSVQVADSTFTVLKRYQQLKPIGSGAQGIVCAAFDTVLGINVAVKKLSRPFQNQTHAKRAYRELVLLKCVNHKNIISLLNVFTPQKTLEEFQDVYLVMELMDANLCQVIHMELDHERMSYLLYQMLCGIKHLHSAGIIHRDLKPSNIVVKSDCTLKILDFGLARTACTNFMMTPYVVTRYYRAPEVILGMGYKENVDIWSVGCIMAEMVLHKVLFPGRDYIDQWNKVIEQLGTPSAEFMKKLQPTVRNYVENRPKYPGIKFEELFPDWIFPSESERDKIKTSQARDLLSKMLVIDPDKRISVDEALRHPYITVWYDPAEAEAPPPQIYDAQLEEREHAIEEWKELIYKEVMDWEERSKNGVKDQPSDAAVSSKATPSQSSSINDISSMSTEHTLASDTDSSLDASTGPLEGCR
Chain of RAC-alpha serine/threonine-protein kinase (Mus musculus) (P31750 whole entry): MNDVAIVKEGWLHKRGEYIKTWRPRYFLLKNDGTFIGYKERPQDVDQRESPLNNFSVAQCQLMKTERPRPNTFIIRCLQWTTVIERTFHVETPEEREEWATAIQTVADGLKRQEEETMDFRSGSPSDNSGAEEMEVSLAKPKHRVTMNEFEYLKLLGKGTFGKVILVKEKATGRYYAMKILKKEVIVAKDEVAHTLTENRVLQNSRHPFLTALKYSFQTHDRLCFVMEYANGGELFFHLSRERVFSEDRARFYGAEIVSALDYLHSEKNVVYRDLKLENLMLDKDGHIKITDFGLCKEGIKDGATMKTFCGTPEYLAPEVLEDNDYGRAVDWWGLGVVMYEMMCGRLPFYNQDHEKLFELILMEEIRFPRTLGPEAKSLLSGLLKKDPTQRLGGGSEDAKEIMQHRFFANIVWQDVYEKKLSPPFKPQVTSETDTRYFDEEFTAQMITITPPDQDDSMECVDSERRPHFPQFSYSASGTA
Chain of Mitogen-activated protein kinase 1 and 3 (ERK2 and ERK1) (Mus musculus) (P63085 whole entry, looked up): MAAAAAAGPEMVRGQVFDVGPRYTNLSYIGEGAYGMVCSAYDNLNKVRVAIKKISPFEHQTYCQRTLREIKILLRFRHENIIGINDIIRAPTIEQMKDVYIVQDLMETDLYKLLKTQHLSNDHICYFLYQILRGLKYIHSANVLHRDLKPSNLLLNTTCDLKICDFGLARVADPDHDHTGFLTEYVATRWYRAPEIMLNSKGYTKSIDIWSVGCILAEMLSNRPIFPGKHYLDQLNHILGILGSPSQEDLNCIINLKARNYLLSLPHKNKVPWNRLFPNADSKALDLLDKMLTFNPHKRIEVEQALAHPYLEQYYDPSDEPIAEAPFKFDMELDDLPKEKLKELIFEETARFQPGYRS
Chain of Mitogen-activated protein kinase 1 and 3 (ERK2 and ERK1) (Mus musculus) (Q63844 whole entry, looked up): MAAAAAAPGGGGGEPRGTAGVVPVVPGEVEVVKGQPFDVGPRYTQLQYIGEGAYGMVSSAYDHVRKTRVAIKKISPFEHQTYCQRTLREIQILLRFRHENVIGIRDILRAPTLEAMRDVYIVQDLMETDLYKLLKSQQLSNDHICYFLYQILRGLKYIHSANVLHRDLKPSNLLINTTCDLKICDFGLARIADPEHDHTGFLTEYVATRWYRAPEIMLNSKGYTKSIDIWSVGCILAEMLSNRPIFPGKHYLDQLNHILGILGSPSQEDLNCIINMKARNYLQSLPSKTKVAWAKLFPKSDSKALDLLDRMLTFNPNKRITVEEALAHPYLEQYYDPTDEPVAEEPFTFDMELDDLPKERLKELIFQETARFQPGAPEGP

For `COC(=O)/C(=C\c1ccc2c(c1)OCO2)c1ccc(OC)c(OC)c1`, in series [1], the viability at 24 h, 50 µM amounted to 56.1%. The Activity in [2] is recorded as 79%.
As for `COC(=O)c1cc2cc(OC)c(OC)cc2c2cc(OC)ccc12`, the viability at 24 h, 50 µM in series [1] is 99.7%. Besides, in series [2], the Activity was 83%.
Turning to `CCN(CC)C(=O)/C(=C/c1ccc(OC)c(OC)c1)c1ccc(OC)c(OC)c1`, the viability at 24 h, 50 µM in series [1] amounted to 111%. In addition, in [2], the Activity came to 92.7%.
Consider `COc1ccc(/C=C(\C#N)c2ccc(OC)c(OC)c2)cc1OC`, for which, in series [1], the viability at 24 h, 50 µM was 96.7%. In addition, the Activity in series [2] was found to be 46.7%.
Take `COC(=O)/C(=C/c1ccc2c(c1)OCO2)c1ccc(OC)c(OC)c1`: the viability at 24 h, 50 µM in series [1] was 88%. Further, the Activity in series [2] stood at 109.2%.
The matching figures for `COc1ccc(/C(=C\c2ccc3c(c2)OCO3)C(=O)O)cc1OC`: 123% and 86%.
The matching figures for `COc1cc2cc(C(=O)O)c3cc(OC)c(OC)cc3c2cc1OC`: 101% and 78.2%.
Consider `COc1ccc(/C(=C/c2ccc3c(c2)OCO3)C(=O)O)cc1OC`, for which the viability at 24 h, 50 µM in series [1] turned out to be 103%. Further, in series [2], the Activity is 106.9%.
Regarding `COC(=O)c1cc2cc(OC)ccc2c2cc(OC)c(OC)cc12`, in series [1], the viability at 24 h, 50 µM stood at 99.3%. The Activity in series [2] is given as 48.8%.
`COC(=O)/C(=C/c1cccc(OC)c1)c1ccc(OC)c(OC)c1`: the viability at 24 h, 50 µM in series [1] came out at 76.5%. Moreover, the Activity in series [2] was determined as 84.6%.
The matching figures for `COC(=O)c1cc2cc3c(cc2c2cc(OC)c(OC)cc12)OCO3`: 101% and 75%.
In general, pIC50 refers to −log10 of the IC50, conventionally taken in molar units. Turning to `COC(=O)/C(=C/c1ccc(OC)c(OC)c1)c1ccc(OC)cc1`, the viability at 24 h, 50 µM in [1] was 66.7%. In addition, the pIC50 in series [3] was 4.43. For the same compound, the Activity in series [2] was 45.5%.
With `COc1cc2c(C(=O)O)cc3cc4c(cc3c2cc1OC)OCO4`, in series [1], the viability at 24 h, 50 µM was found to be 107%. In [2], the Activity amounted to 53.1%.
For `COC(=O)/C(=C\c1ccc(OC)c(OC)c1)c1ccc(OC)c(OC)c1`, the viability at 24 h, 50 µM in series [1] amounted to 91.1%. Also, the Activity in series [2] is reported as 98.7%.
Regarding `COc1cc2cc(C#N)c3cc(OC)c(OC)cc3c2cc1OC`, in [1], the viability at 24 h, 50 µM was determined as 102%. Further, the Activity in series [2] was 108.8%.
In the case of `COC(=O)c1cc2cc(OC)c(OC)cc2c2cc(OC)c(OC)cc12`, the viability at 24 h, 50 µM in series [1] was determined as 101%. Further, the Activity in series [2] is 45.3%.
Take `CCN(CC)C(=O)c1cc2cc(OC)c(OC)cc2c2cc(OC)c(OC)cc12`: the viability at 24 h, 50 µM in series [1] was 94.7%. The pIC50 in series [3] is 4.69. In addition, in [2], the Activity was determined as 39.8%.
As to `COc1ccc(/C=C(\C(=O)O)c2ccc(OC)c(OC)c2)cc1OC`, the viability at 24 h, 50 µM in [1] was found to be 106%. Moreover, the Activity in series [2] was 120.7%.
Turning to `COc1ccc(/C=C(/C(=O)O)c2ccc(OC)c(OC)c2)cc1OC`, the viability at 24 h, 50 µM in series [1] was found to be 121%. The Activity in series [2] was determined as 64.3%.
Regarding `Cc1ccc(S(=O)(=O)/C=C/C#N)cc1`, the inhibition entry in series [4], in series [5] and in series [7] was “Active” each time. The Activity in series [6] is given as 1.2%.
Turning to `COC(=O)/C(=C/c1ccc(OC)c(OC)c1)c1ccc(OC)c(OC)c1`, the inhibition result in series [8], in series [12], in series [15] and in series [18] was “Dose-dependent effect” in each case. Besides, the viability at 24 h, 50 µM in series [1] was found to be 114%. Moreover, the inhibition result in series [9], in series [13], in [14], in [16] and in series [17] was “Active” in each case. Further, the inhibition entry in [10] and in series [11] was “inactive” in each case. Moreover, the pIC50 in series [3] is 5.30. Moreover, in series [2], the Activity was determined as 3.9%.
